Test results: ChEMBL document CHEMBL1128370, “Novel NMDA antagonists: replacement of the pyridinium ring of 6,11-ethanobenzo[b]quinolizinium cations with heteroisoquinolinium cations” (J Med Chem, 1995)

How the values were obtained:
Glutamate NMDA receptor = experiment: Binding affinity against phencyclidine (PCP) site of N-methyl-D-aspartate glutamate receptor from rat brain, using [3H]- TCP as radioligand.
Outline: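 Male Sprague-Dawley rat whole-brain membranes, washed by repeated homogenization/centrifugation in 50 mM Tris-HCl pH 7.7, frozen at -70 °C, assayed in 5 mM Tris-HCl at 0.5 mg protein/tube. [3H]TCP about 1 nM final with varying compound concentrations, 25 min at room temperature. Nonspecific binding with 100 μM PCP. Filtration, scintillation counting, Ki calculated. At least three determinations in triplicate.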

[1] = Neuroprotection was determined against NMDA induced cell death in cultured mouse cortical neuron.; format: functional
Outline: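 Primary cortical neurons from Swiss-Webster mouse embryos at 16 days post conception, trypsinized, plated at 50 000 cells/well, cytosine arabinoside from day 5, used on day 13. Cells were washed and exposed 30 min to 500 µM NMDA with or without varying concentrations of test agent in MEM, then returned to MEM alone. MK-801 10 µM served as positive control.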

Compound | Ki (Glutamate NMDA receptor) | IC50 [1]
c1ccc(C(c2ccccc2)n2cc[n+]3c2C2c4ccccc4C3CC2(c2ccoc2)c2ccoc2)cc1 (configuration not stated) | 306 nM | 
c1ccc2c(c1)C1CC(c3ccoc3)(c3ccoc3)C2c2scc[n+]21 (configuration not stated) | 2.9 nM | 50 nM
Cn1cc[n+]2c1C1c3ccccc3C2CC1(c1ccoc1)c1ccoc1 (configuration not stated) | 2.9 nM | 257 nM
CCOC1(OCC)C2c3ccccc3C([n+]3ccn(Cc4ccccc4)c32)C1(C)C (configuration not stated) | 10 nM | 
c1ccc(-n2cc[n+]3c2C2c4ccccc4C3CC2(c2ccoc2)c2ccoc2)cc1 (configuration not stated) | 52 nM | 
c1ccc(CCCn2cc[n+]3c2C2c4ccccc4C3CC2(c2ccoc2)c2ccoc2)cc1 (configuration not stated) | 68 nM | 
CCOC1(OCC)C2c3ccccc3C([n+]3ccsc32)C1(C)C (configuration not stated) | 6.1 nM | 173 nM
Cn1nc[n+]2c1C1c3ccccc3C2CC1(c1ccoc1)c1ccoc1 (configuration not stated) | 14 nM | 
CCCCn1cc[n+]2c1C1c3ccccc3C2CC1(c1ccoc1)c1ccoc1 (configuration not stated) | 36 nM | 
c1ccc(Cn2cc[n+]3c2C2c4ccccc4C3CC2(c2ccoc2)c2ccoc2)cc1 (configuration not stated) | 7.7 nM | 42 nM
c1ccc2c(c1)C1CC(c3ccoc3)(c3ccoc3)C2c2n(Cc3ccc4ccccc4c3)cc[n+]21 (configuration not stated) | 330 nM | 
CCOC1(OCC)C2c3ccccc3C([n+]3ccccc32)C1(C)C (configuration not stated) |  | 60 nM
C1=C[N+]2=C(C1c1cccc3ccccc13)C1c3ccccc3C2CC1(c1ccoc1)c1ccoc1 (configuration not stated) | 329 nM | 
C[C@]12N[C@H](Cc3ccccc31)c1ccccc12 [DIZOCILPINE] |  | 67 nM
c1ccc2c(c1)C1CC(c3ccoc3)(c3ccoc3)C2c2cccc[n+]21 (configuration not stated) |  | 45 nM
CCOC1(OCC)C2c3ccccc3C([n+]3cnn(C)c32)C1(C)C (configuration not stated) | 30 nM | 
CCOC1(OCC)C2c3ccccc3C([n+]3ccn(C)c32)C1(C)C (configuration not stated) | 8.2 nM | 53 nM
